From PubChem
SR-BI DiI inh = blocks mouse SR-BI lipid uptake from DiI-HDL; Q61009; ldlA[mSR-BI] CHO cells, DiI-HDL uptake fluorescence, 3 h; inhibition, % at 12.5 µM; 320,000 compounds, 0.96% hits;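 active = mean replicate inhibition of at least 70% and a set share of replicates each scoring 70 or more; inconclusive = meets just one of the two criteria; inactive = fails both criteria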;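 also: 0% = median of neutral control wells and 100% = median of positive control wells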
dFosB activator = enhances mouse delta FosB homodimer DNA binding; purified delta FosB, TAMRA-CDK5 oligo fluorescence polarization; percent of positive-control signal above neutral wells; activation, % at 25 µM; 340,000 compounds, 0.99% hits; AID 493131;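 active = mean activation above about 17%, with every replicate also reaching it, limit read from the data, passing the limit was not always enough; inconclusive = only one of the two conditions met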
Target sequence (P13346 whole entry, looked up): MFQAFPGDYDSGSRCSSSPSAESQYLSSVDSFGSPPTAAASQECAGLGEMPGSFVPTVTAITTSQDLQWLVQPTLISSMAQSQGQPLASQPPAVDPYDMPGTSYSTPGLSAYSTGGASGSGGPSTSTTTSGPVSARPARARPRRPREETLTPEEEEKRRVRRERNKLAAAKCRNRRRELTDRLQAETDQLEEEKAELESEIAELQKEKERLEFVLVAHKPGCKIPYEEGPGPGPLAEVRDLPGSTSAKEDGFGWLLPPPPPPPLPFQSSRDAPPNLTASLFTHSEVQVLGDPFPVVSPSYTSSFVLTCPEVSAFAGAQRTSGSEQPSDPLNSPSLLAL
PKA-R1A act = activates the PKA-R1A holoenzyme complex; P00514+P68181; activation, % at 11.4 µM; PKA-R1A dissociation, Cy5-IP20 fluorescence polarization; scaled: DMSO 0%, 113 µM cGMP 100%; AID 504707; 340,000 compounds, 0.083% hits;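 active = percent activation above the mean of all tested compounds plus 3 SD, cut at about 19% in these data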;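 also: higher means more PKAc released from R1A so a rise in polarization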
CDK5 inh = blocks human CDK5/p35 kinase activity. Recombinant CDK5/p35, ADP-Glo luminescence, 60 min. 330,000 compounds, 0.01% hits. Q00535+Q15078. inhibition, % at 10 µM. AID 488839;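 active = highest replicate inhibition of at least 50% and at least 75% of replicates reaching 50%; inconclusive = only one of the two criteria met; inactive = both criteria failed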;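 also: plate controls were DMSO neutral control for no effect and GW8510 at 10 µM for full effect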
PKA-R2B activ = PKA-R2B complex activation. P22694+P31323. PKA-R2B holoenzyme dissociation, Cy5-IP20 fluorescence polarization; R2B truncated from residue 108, S112A mutant; 0% DMSO only, 100% 113 µM cGMP. activation, % at 11.4 µM. 340,000 compounds, 0.079% hits. AID 504700;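 active = activation above a cutoff set at the mean over all compounds plus 3 SD, cut at about 18% in these data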;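 also: higher means more holoenzyme dissociation and a rise in polarization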
SR-BI uptake up = SR-BI HDL lipid transfer activation; CHO ldlA[mSR-BI] cells, DiI-HDL uptake fluorescence, 3 h; 100 = double the neutral-control signal; activation, % at 12.5 µM; 320,000 compounds, 0.096% hits; AID 504775;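 active = mean replicate activation of at least 60% and every replicate at or above 60%; inconclusive = mean or all-replicate condition met, but not both; inactive = mean below 60% and not all replicates reaching 60%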;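 also: 0% = median plate neutral-control signal and 100% = twice that signal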
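Assay system: LDL receptor-deficient CHO ldlA cells overexpressing murine SR-BI / Medium: BSA-supplemented, HEPES-buffered Ham's F12, pH 7.4 / Probe or stimulus: DiI-labelled HDL at 10 µg/mL final / Timing: compound with DiI-HDL co-incubation, 3 h at 37 °C / Technique: bottom-read cell fluorescence after medium removal, ex 550/em 595 nm / Measure: HDL uptake via cellular fluorescence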
The depositor's hits bear a star; ? = inconclusive; . = not tested or not shown. An excerpt weighted towards active compounds, which were near 2.1% of everything screened.

SMILES | SR-BI DiI inh | dFosB activator | PKA-R1A act | CDK5 inh | PKA-R2B activ | SR-BI uptake up
Cn1c(=O)c2c(SCC(=O)N3CCCCC3)nc(-c3ccccc3F)nc2n(C)c1=O | 8 | -16 | -5 | -1 | 0 | -8
O=C1CC(SC(=Nc2ccccc2)Nc2ccccc2)C(=O)N1c1cccc(Cl)c1 (stereo not drawn) | 78* | -3 | 7 | -1 | 3 | -78
C[C@@]12C(=O)NCC(=O)N1[C@@H]1c3cc(Br)ccc3OC[C@@H]1[C@@H]2c1ccccc1 | 2 | 1 | 0 | 3 | -3 | -10
CC(C)(C)C1CCc2c(sc(NC(=O)C3CCCO3)c2C(N)=O)C1 (stereo not drawn) | 78* | -4 | -6 | 1 | -2 | -78
O=C(Nc1ccccc1C(=O)Nc1ccc(F)cc1)c1ccco1 | 75* | -6 | -13 | 2 | 3 | -75
COc1ccc(CC(=O)Nc2cccc(S(=O)(=O)N3CCCC3)c2)cc1OC | 10 | -7 | 0 | 2 | 1 | -10
Oc1ccc(F)cc1-c1cc(-c2ccc3c(c2)OCCO3)n[nH]1 | 79* | -5 | 5 | 1 | -14 | -79
CCc1ccc(NC(=O)Cn2cnc3c(=O)n(C)c(=O)n(C)c32)cc1 | -16 | -8 | -2 | 1 | 8 | 16
C/C(CCC1CC(C)(C)OC1=O)=N\NC(N)=S (stereo not drawn) | 72* | -4 | 2 | 1 | 3 | -72
CCOC(=O)C1CCN(C(=O)C(=O)Nc2ccc3nc4n(c(=O)c3c2)CCCCC4)CC1 | -5 | -7 | -7 | 0 | 2 | 5
COc1ccccc1NS(=O)(=O)c1cc([N+](=O)[O-])ccc1N/N=C/c1c[nH]c2ccccc12 | 83* | 6 | -5 | -1 | 3 | -83
Cc1cccc2sc(NNC(=O)c3ccc(S(=O)(=O)N4CCc5ccccc5C4)cc3)nc12 | 125* | -4 | -3 | 1 | 5 | -125
CCCCNc1c(-c2ccc(-c3ccc(C(C)=O)cc3)c(OC)c2)nc2cnccn12 | 73* | 1 | -2 | -4 | -12 | -73
Cc1cc(/C=N\NC(=O)c2cccs2)c(C)n1-c1ccc2ncccc2c1 | 73* | 4 | 9 | 0 | 0 | -73
Cc1csc(=O)n1CCC(=O)OCC(=O)N(C)c1c(N)n(Cc2ccccc2)c(=O)[nH]c1=O | . | . | 4 | . | -3 | .
Cn1nc(C(F)(F)F)c2cc(C(=O)Nc3ccc(C(F)(F)F)cc3)sc21 | 84* | 1 | -15 | -1 | -7 | -84
CCn1c(SCC(=O)N2CCOCC2)nc2c([nH]c3ccccc32)c1=O | -11 | -1 | 4 | -4 | 2 | 11
CCSc1ccc([C@@H]2[C@@H]3C(=O)N(C)C(=O)[C@@H]3[C@]3(C(=O)OC)CCCCN23)cc1OC | -67 | -7 | 3 | -1 | -6 | 67*
COc1ccc(C2C(C#N)=C(N)Oc3cc(O)ccc32)cc1C (stereo not drawn) | 81* | -5 | -7 | 1 | 9 | -81
CCOC(=O)c1c(S(=O)(=O)NCC(=O)N2CCN(c3ccc(OC)cc3)CC2)c(C)n(C)c1C | -6 | -7 | -3 | 0 | -2 | 6
NC(=S)N/N=C/c1ccc(-c2cc(Cl)c(Cl)cc2Cl)o1 | 82* | 3 | 10 | 1 | -8 | -82
CCOC(=O)C1=C(Nc2ccccc2)CC(C)(O)C(C(=O)OCC)C1c1ccccc1 (stereo not drawn) | -64 | -10 | 13 | 1 | 0 | 64*
CCOc1ccc(C(=O)Nc2c3c(nn2C(C)(C)C)CSC3)cc1OCC | 75* | -10 | -6 | 0 | -2 | -75
Cc1nn(-c2ccccc2)c(N2CCCCC2)c1/C=N/NC(=O)c1ccncc1 | 87* | -17 | 5 | 0 | -8 | -87
COc1ccc2oc(=O)c(-c3csc(Nc4ccc(O)cc4)n3)cc2c1 | 84* | -4 | -5 | 1 | -11 | -84
SMILES | SR-BI DiI inh | dFosB activator | PKA-R1A act | CDK5 inh | PKA-R2B activ | SR-BI uptake up
Cc1cccc(NC(=S)NNC(=O)c2ccccc2Br)c1 | -8 | -7 | 2 | 0 | -10 | 8
COc1cc(/C=C2\SC(=S)N(NC(=O)c3ccc(O)cc3)C2=O)ccc1O | 15 | 28* | -1 | 2 | 2 | -15
Cc1ccc2sc(NC(=O)c3ccc(N4C(=O)CCC4=O)cc3)nc2c1C | 61 | -3 | -20 | 0 | 3 | -61
Cc1[nH]n(-c2ccccc2)c(=O)c1/C=N/NC(=O)c1cccc([N+](=O)[O-])c1 | 112* | -2 | -2 | 0 | -11 | -112
CC(C)CNC(=O)c1cc2nc3c(c(C(F)(F)F)n2n1)CCc1ccccc1-3 | 78* | -11 | 1 | 0 | 1 | -78
O=C(C=P(c1ccccc1)(c1ccccc1)c1ccccc1)c1ccccc1-c1ccccc1C(=O)C=P(c1ccccc1)(c1ccccc1)c1ccccc1 | -13 | 36* | 2 | 1 | -2 | 13
CCCN1C(=O)c2cc(C(=O)Nc3ccc(OC)cc3OC)ccc2C1Nc1ccc(OC)cc1OC (stereo not drawn) | 74* | -2 | -4 | 0 | 5 | -74
CCN(CC)CCCNc1nc2ccccc2c2nc(-c3ccncc3)nn12 | 10 | 67* | -9 | 1 | 0 | -10
CC(C)c1ccc(/C=N/NC(=O)c2cccc(S(=O)(=O)N3CCOCC3)c2)cc1 | ? | -3 | 1 | -1 | -1 | -71
Cc1cccc2cc3c(N)c(C#N)sc3nc12 | 19 | -4 | 7 | 0 | -1 | -19
Cc1onc(-c2ccccc2)c1C(=O)NC(=S)NNC(=O)c1ccc(O)cc1O | 85* | 2 | -18 | . | 1 | -85
COc1ccc(Br)cc1/C=N/NC(=O)CNC(=O)c1cccnc1 | 15 | -7 | 0 | -2 | -1 | -15
Nc1cc(S(=O)(=O)N2CCCCC2)ccc1Oc1ccccc1 | -18 | -6 | -12 | -1 | -13 | 18
CCOC(=O)Nc1sc(C)c(C)c1C(=O)OCC | 8 | -1 | -2 | -1 | 4 | -8
Cn1c(=O)c2ncn(CC(=O)Nc3cccc(-c4nc5ccccc5s4)c3)c2n(C)c1=O | 35 | 78* | 1 | -1 | -3 | -35
